The IC50 is the concentration that inhibits the measured activity by half. Low readings indicate inhibition by little substance, high ones a need for much substance.

The target in assay [1] is T1, Cholinesterase (Homo sapiens, UniProt P06276). Put plainly: Anticholinesterase activity against plasma Butyrylcholinesterase (BChE) in humans. The format is cell-free.
Assay [2] deals with T2, Acetylcholinesterase (Homo sapiens, UniProt P22303). Put plainly: Anticholinesterase activity against erythrocyte acetylcholinesterase (AChE) in humans. In a few lines: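 Human red blood cells, freshly collected, were washed five times in isotonic saline, lysed in 0.1 M Na3PO4 pH 7.4 with 0.5% Triton-X, and diluted 1:200. Compounds in half-log dilutions from 0.3 nM were preincubated with enzyme for 30 min at room temperature in pH 8.0 phosphate.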
T2 sequence (P22303 whole entry): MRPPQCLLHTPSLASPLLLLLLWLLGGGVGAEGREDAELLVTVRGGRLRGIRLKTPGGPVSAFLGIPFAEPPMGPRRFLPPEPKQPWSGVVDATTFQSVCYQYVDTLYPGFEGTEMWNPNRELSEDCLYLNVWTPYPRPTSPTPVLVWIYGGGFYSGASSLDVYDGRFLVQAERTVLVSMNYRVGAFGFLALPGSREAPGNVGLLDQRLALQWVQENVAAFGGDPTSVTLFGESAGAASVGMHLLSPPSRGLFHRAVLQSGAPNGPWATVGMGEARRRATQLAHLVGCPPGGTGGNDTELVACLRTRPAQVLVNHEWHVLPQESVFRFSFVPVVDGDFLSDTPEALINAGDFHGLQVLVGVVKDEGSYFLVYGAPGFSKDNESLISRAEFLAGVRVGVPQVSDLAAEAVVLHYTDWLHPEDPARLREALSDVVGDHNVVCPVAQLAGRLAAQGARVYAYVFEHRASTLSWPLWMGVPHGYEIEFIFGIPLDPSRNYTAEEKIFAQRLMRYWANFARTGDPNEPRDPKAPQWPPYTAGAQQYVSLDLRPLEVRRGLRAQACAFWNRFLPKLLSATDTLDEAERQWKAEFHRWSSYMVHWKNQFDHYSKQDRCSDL

Assay [3] has as its target T2, Acetylcholinesterase. Put plainly: Anticholinesterase activity against erythrocyte acetylcholinesterase (AChE) in humans.(no detectable activity at 3*10e-5 M).
The target of assay [4] is T1, Cholinesterase. Put plainly: Anticholinesterase activity against plasma Butyrylcholinesterase (BChE) in humans.(no detectable activity at 3*10e-5 M). The format is cell-free.

T1 sequence (P06276 whole entry): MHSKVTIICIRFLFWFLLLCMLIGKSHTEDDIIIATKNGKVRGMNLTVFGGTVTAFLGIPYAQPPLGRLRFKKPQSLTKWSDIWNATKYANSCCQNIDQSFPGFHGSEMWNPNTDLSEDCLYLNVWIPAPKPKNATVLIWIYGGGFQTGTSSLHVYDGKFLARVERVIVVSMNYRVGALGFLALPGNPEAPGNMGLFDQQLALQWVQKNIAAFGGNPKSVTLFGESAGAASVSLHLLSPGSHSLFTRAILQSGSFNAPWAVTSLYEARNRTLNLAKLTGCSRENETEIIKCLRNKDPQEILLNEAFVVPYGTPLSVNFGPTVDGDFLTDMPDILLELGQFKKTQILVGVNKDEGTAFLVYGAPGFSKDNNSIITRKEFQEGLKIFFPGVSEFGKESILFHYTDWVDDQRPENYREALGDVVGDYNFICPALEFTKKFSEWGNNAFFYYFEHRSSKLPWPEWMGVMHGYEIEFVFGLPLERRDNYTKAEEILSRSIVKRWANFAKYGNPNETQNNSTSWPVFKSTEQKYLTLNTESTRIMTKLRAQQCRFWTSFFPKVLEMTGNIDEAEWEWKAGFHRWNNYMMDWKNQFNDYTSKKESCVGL

As for `C[C@]12CCNC1Nc1ccc(OC(=O)Nc3ccccc3)cc12` (stereo not given in full), the IC50 in assay [1] was 952 nM; in assay [2], 231 nM.
For `CNC(=O)Oc1ccc2c(c1)[C@]1(C)CCNC1N2` (stereo not given in full) the same measures were 2.4 nM and 10.9 nM.
Consider `CN1CC[C@@]2(C)c3cc(O)ccc3N(C)[C@@H]12`, for which the half-maximal inhibitory concentration (IC50) result in assay [3] and in assay [4] was “No detectable activity” in each case.
Take `CN1CC[C@@]2(C)C3=CC(=O)C(=O)C=C3N(C)C12` (stereo not given in full): the IC50 entry in assay [3] and in assay [4] was “No detectable activity” throughout.
For `C[C@]12CCN(Cc3ccccc3)C1N(Cc1ccccc1)c1ccc(OC(=O)Nc3ccccc3)cc12` (stereo not given in full), the IC50 result in assay [3] and in assay [4] was “No detectable activity” in each case.
Turning to `C[C@@]12CCNC1Nc1ccc(OC(=O)Nc3ccccc3)cc12` (stereo not given in full), the half-inhibitory concentration (IC50) in assay [1] came out at 897 nM.
As to `CNC(=O)Oc1ccc2c(c1)[C@@]1(C)CCN(Cc3ccccc3)C1N2Cc1ccccc1` (stereo not given in full), the IC50 was found to be 776 nM in assay [1] and 3560 nM in assay [2].
With `CNC(=O)Oc1ccc2c(c1)[C@@]1(C)CCNC1N2` (stereo not given in full), the results for the half-inhibitory concentration (IC50) in assay [1] and in assay [2] were 237 nM and 1490 nM, respectively.
For `CNC(=O)Oc1ccc2c(c1)[C@]1(C)CCN(Cc3ccccc3)C1N2Cc1ccccc1` (stereo not given in full) the same measures were 8.1 nM and 1090 nM.
As to `CN1c2ccc(OC(=O)Nc3ccccc3)cc2[C@]2(C)CCNC12` (stereo not given in full), half-maximal inhibition in assay [1] (IC50) required 612 nM.
For `C[C@@]12CCN(Cc3ccccc3)C1N(Cc1ccccc1)c1ccc(OC(=O)Nc3ccccc3)cc12` (single isomer, unassigned; (-)), the IC50 in assay [1] came to 513 nM; in assay [2], 41100 nM.

The values are drawn from ChEMBL document CHEMBL1131001, “Syntheses and anticholinesterase activities of (3aS)-N1, N8-bisnorphenserine, (3aS)-N1,N8-bisnorphysostigmine, their antipodal isomers, and other potential metabolites of phenserine” (J Med Chem, 1998).
